pIC50: −log10 of the molar value.
Experiments:
Coagulation factor X = Coagulation factor X (Homo sapiens, UniProt P00742); experiment: Inhibitory concentration against Coagulation factor X
[1] = Anticoagulant activity in vitro was evaluated with plasma clotting time doubling concentration for prothrombin time; assay type: functional, Homo sapiens
Prothrombin = Prothrombin (Homo sapiens, UniProt P00734); experiment: Concentration required to inhibit thrombin activity by 50%
Rattus norvegicus = species: Rattus norvegicus; experiment: Anticoagulant activity in vitro was evaluated by prolongation rate of prothrombin time; assay type: functional
[2] = target: Coagulation factor X (Rattus norvegicus) (UniProt Q63207); experiment: Ex-vivo inhibitory activity against factor Xa of rat blood after 3h of peroral administration of 30 mg/kg; assay type: organism-based; set-up: dose 30 mg/kg; conditions: at 30 mg/kg
Chain of Coagulation factor X (Rattus norvegicus) (Q63207 41-180 limits assumed): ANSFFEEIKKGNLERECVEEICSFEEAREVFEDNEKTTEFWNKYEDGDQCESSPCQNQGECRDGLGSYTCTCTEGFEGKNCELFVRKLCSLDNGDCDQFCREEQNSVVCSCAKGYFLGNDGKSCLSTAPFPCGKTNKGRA
Chain of Coagulation factor X (Rattus norvegicus) (Q63207 232-482 limits assumed): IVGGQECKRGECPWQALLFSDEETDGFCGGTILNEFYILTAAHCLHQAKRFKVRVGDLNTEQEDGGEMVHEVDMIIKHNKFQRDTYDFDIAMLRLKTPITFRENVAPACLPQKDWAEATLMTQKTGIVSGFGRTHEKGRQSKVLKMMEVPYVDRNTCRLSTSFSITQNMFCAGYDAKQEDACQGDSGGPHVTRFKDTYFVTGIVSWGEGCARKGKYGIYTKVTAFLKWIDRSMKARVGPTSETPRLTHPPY
In short: (§1)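 Fasted male Wistar rats received compound orally by stomach tube in 0.5% methylcellulose; controls got vehicle. Under halothane anesthesia, citrated blood was drawn at the stated time and platelet-poor plasma prepared. Plasma anti-fXa activity was measured chromogenically in Tris/NaCl/BSA buffer, pH 7.4, as 1 − sample OD/min ÷ control OD/min.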

[3] = target: Coagulation factor X (Rattus norvegicus) (UniProt Q63207); experiment: Ex-vivo inhibitory activity against factor Xa of rat blood after 1 hr of peroral administration of 30 mg/kg; assay type: organism-based; set-up: dose 30 mg/kg; conditions: at 30 mg/kg; in short: as §1
[4] = target: Coagulation factor X (Rattus norvegicus) (UniProt Q63207); experiment: Ex-vivo inhibitory activity against factor Xa of rat blood after 6 hr of peroral administration of 30 mg/kg; assay type: organism-based; set-up: dose 30 mg/kg; conditions: at 30 mg/kg; in short: as §1

Chain of Coagulation factor X (P00742 41-179 limits assumed): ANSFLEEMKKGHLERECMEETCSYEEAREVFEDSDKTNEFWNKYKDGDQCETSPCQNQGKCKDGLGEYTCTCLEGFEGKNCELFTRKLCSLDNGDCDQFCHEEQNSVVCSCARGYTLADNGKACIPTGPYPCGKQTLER
Chain of Coagulation factor X (P00742 235-488 limits assumed): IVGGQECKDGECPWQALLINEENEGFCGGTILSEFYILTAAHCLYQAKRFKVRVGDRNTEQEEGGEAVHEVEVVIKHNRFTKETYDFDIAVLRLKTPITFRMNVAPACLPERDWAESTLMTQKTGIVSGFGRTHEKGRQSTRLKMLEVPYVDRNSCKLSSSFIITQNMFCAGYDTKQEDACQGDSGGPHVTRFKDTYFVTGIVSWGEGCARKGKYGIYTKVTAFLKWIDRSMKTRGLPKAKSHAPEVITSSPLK

| pIC50 (Coagulation factor X) | SMILES | Anticoagulant activity [1] [µM] | Anticoagulant activity (Rattus norvegicus) [µM] | further results |
| --- | --- | --- | --- | --- |
| 6.04 | O=C(c1ccc2c(n1)CCNC2)N1CCN(S(=O)(=O)c2ccc3cc(Cl)ccc3c2)CC1 |  |  |  |
| 6.57 | O=C(c1cc2c(s1)CCNC2)N1CCN(S(=O)(=O)c2ccc3cc(Cl)ccc3c2)CC1 |  |  |  |
| 6.96 | CCN1CCc2nc(C(=O)N3CCN(S(=O)(=O)c4ccc5cc(Cl)ccc5c4)CC3C(N)=O)sc2C1 (configuration not stated) | 7.2 | 14.6 |  |
| 7.10 | CC(C)N1CCc2nc(C(=O)N3CCN(S(=O)(=O)c4ccc5cc(Cl)ccc5c4)CC3C(N)=O)sc2C1 (configuration not stated) | 6.6 | 17.5 |  |
| 6.49 | CN1CCc2[nH]c(C(=O)N3CCN(S(=O)(=O)c4ccc5cc(Cl)ccc5c4)CC3)cc2C1 |  |  |  |
| 5.21 | O=C(c1cc2c([nH]1)CCNC2)N1CCN(S(=O)(=O)c2ccc3cc(Cl)ccc3c2)CC1 |  |  |  |
| 6.19 | O=C(c1ccc2c(c1)CCNC2)N1CCN(S(=O)(=O)c2ccc3cc(Cl)ccc3c2)CC1 |  |  |  |
| 6.98 | CN1CCc2cc(C(=O)N3CCN(S(=O)(=O)c4ccc5cc(Cl)ccc5c4)CC3)sc2C1 |  |  |  |

Second part, the compound before the results:

| SMILES | pIC50 (Coagulation factor X) | Anticoagulant activity [1] [µM] | Anticoagulant activity (Rattus norvegicus) [µM] | further results |
| --- | --- | --- | --- | --- |
| CN1CCc2sc(C(=O)N3CCN(S(=O)(=O)c4ccc5cc(Cl)ccc5c4)CC3)nc2C1 | 6.68 |  |  |  |
| CN1CCc2cc(C(=O)N3CCN(S(=O)(=O)c4ccc5cc(Cl)ccc5c4)CC3)oc2C1 | 6.26 |  |  |  |
| CN1CCc2nc(C(=O)N3CCN(S(=O)(=O)c4ccc5cc(Cl)ccc5c4)CC3)ccc2C1 | 5.66 |  |  |  |
| CN1CCc2nc(C(=O)N3CCN(S(=O)(=O)c4ccc5cc(Cl)ccc5c4)CC3)sc2C1 |  | 6 | 10 | pIC50 (Prothrombin): 6.25 |
| CN1CCc2sc(C(=O)N3CCN(S(=O)(=O)c4ccc5cc(Cl)ccc5c4)CC3)cc2C1 | 6.72 |  |  |  |
| CN1CCc2nc(C(=O)N3CCN(S(=O)(=O)c4ccc5cc(Cl)ccc5c4)CC3C(N)=O)sc2C1 (configuration not stated) |  | 4.4 | 14 | inhibition [2]: 55.8%; inhibition [3]: 67.4%; pIC50 (Prothrombin): 6.00; inhibition [4]: 24.7% |
| O=C(c1nc2c(s1)CNCC2)N1CCN(S(=O)(=O)c2ccc3cc(Cl)ccc3c2)CC1 |  | 11.2 | 16.1 | pIC50 (Prothrombin): 5.54 |
| O=C(c1cc2c(s1)CNCC2)N1CCN(S(=O)(=O)c2ccc3cc(Cl)ccc3c2)CC1 | 6.80 |  |  |  |
| NC(=O)C1CN(S(=O)(=O)c2ccc3cc(Cl)ccc3c2)CCN1C(=O)c1nc2c(s1)CNCC2 (configuration not stated) | 7.08 | 9.7 | 28.8 |  |
